Source: ChEMBL document CHEMBL1142487, “Design, synthesis, and structure-activity relationship of novel opioid kappa-agonists” (Bioorg Med Chem, 2008)
Activity calls are given as the source filed them. The calls are words filed in the database; no cut-off is given here.

Assays:
[1] = molecular target: Delta-type opioid receptor (Mus musculus) (UniProt P32300); experiment: Equilibrium constant, ratio of IC50 for delta opioid receptor in ddy mouse vas deferens in presence of 10 nM Naltrindole to IC50 for delta opioid receptor in ddy mouse vas deferens
Summary of the method: (§1)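 Electrically stimulated ddY mouse vas deferens was held in Krebs-Henseleit at 37 °C under 95% O2/5% CO2. Tissue was preincubated 20 min with antagonist before the test agonist: naloxone 30 nM (μ), NTI 10 nM (δ), or nor-BNI 10 nM (κ). IC50s were compared with and without antagonist. Ke = [antagonist]/(IC50 ratio − 1).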

[2] = tested on: Mus musculus; experiment: Antinociceptive activity in po dosed mouse assessed as inhibition of acetic acid-induced writhing administered 15 mins before acetic acid challenge; type: functional
Summary of the method: (§2)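 Male mice (5 weeks old) received test compound sc into the rostral back or po, 15 min before ip 0.6% aqueous acetic acid (0.1 mL/10 g). Writhes were counted over 10 min, starting 10 min after the acid. […] The po/sc ED50 ratio was calculated.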

[3] = molecular target: Kappa-type opioid receptor (Mus musculus, UniProt P33534); experiment: Agonist activity at kappa opioid receptor in ddy mouse vas deferens assessed as inhibition of electric stimulation-induced contraction; type: functional, tissue-based
[4] = tested on: Mus musculus; experiment: Ratio of ED50 for acetic acid-induced writhing in po dosed mouse to ED50 for acetic acid-induced writhing in sc dosed mouse; type: functional; summary of the method: as §2
[5] = molecular target: Kappa-type opioid receptor (Mus musculus) (UniProt P33534); experiment: Equilibrium constant, ratio of IC50 for kappa opioid receptor in ddy mouse vas deferens in presence of 10 nM nor-BNI to IC50 for kappa opioid receptor in ddy mouse vas deferens; summary of the method: as §1
[6] = tested on: Mus musculus; experiment: Antinociceptive activity in sc dosed mouse assessed as inhibition of acetic acid-induced writhing administered 15 mins before acetic acid challenge; type: functional; summary of the method: as §2
[7] = molecular target: Mu-type opioid receptor (Mus musculus) (UniProt P42866); experiment: Equilibrium constant, ratio of IC50 for mu opioid receptor in ddy mouse vas deferens in presence of 30 nM naloxone to IC50 for mu opioid receptor in ddy mouse vas deferens; summary of the method: as §1
[8] = tested on: Mus musculus; experiment: Inhibition of acetic acid-induced writhing in sc dosed mouse up to 180 mins administered 15 mins before acetic acid challenge; type: functional, organism-based
[9] = tested on: Mus musculus; experiment: Antinociceptive activity in sc dosed mu opioid receptor antagonist naloxone treated mouse assessed as inhibition of acetic acid-induced writhing administered 15 mins before acetic acid challenge; type: functional, organism-based
[10] = tested on: Mus musculus; experiment: Antinociceptive activity in sc dosed kappa opioid receptor antagonist nor-BNI treated mouse assessed as inhibition of acetic acid-induced writhing administered 15 mins before acetic acid challenge; type: functional, organism-based
[11] = tested on: Mus musculus; experiment: Antinociceptive activity in sc dosed delta opioid receptor antagonist […] treated mouse assessed as inhibition of acetic acid-induced writhing administered 15 mins before acetic acid challenge; type: functional, organism-based

Row | Structure (SMILES) | Ke [1] | ED50 [2] | IC50 [3] | Ratio ED50 [4] | Ke [5] | ED50 [6] | Ke [7] | Activity [8] | Activity [9] | Activity [10] | Activity [11]
1 | CN(C(=O)/C=C/c1cccc(C(F)(F)F)c1)[C@@H]1CC[C@@]2(O)[C@H]3Cc4ccc(O)c5c4[C@@]2(CCN3CC2CC2)[C@H]1O5 | 291 nM | 0.034 mg/kg | 0.47 nM | 7.4 | 3.2 nM |  |  |  |  |  | 
2 | CN(C(=O)c1ccc2ccccc2c1)[C@@H]1CC[C@@]2(O)[C@H]3Cc4ccc(O)c5c4[C@@]2(CCN3CC2CC2)[C@H]1O5 |  |  |  |  |  | 3.6 mg/kg |  |  |  |  | 
3 | CN(C(=O)/C=C/c1cccc([N+](=O)[O-])c1)[C@@H]1CC[C@@]2(O)[C@H]3Cc4ccc(O)c5c4[C@@]2(CCN3CC2CC2)[C@H]1O5 | 89 nM | 0.22 mg/kg | 0.23 nM | 12.9 | 1.4 nM |  | 185 nM |  |  |  | 
4 | CN(C(=O)/C=C/c1ccoc1)[C@@H]1CC[C@@]2(O)[C@H]3Cc4ccc(O)c5c4[C@@]2(CCN3)[C@H]1O5 |  |  |  |  |  | 7.07 mg/kg |  |  |  |  | 
5 | CN(C(=O)/C=C/c1ccc(C(F)(F)F)cc1)[C@@H]1CC[C@@]2(O)[C@H]3Cc4ccc(O)c5c4[C@@]2(CCN3CC2CC2)[C@H]1O5 | 78 nM | 0.026 mg/kg | 0.07 nM | 1.1 | 0.2 nM |  | 524 nM | Active |  |  | 
6 | CN(C(=O)/C=C/c1cccs1)[C@@H]1CC[C@@]2(O)[C@H]3Cc4ccc(O)c5c4[C@@]2(CCN3CC2CC2)[C@H]1O5 | 89.6 nM | 0.026 mg/kg | 0.1 nM | 9.6 | 0.28 nM | 0.0027 mg/kg |  | Active |  |  | 
7 | CN(C(=O)/C=C/c1ccoc1)[C@@H]1CC[C@@]2(O)[C@H]3Cc4ccc(O)c5c4[C@@]2(CCN3CCc2ccccc2)[C@H]1O5 |  |  |  |  |  | 1.03 mg/kg |  |  |  |  | 
8 | Cc1cccc(/C=C/C(=O)N(C)[C@@H]2CC[C@@]3(O)[C@H]4Cc5ccc(O)c6c5[C@@]3(CCN4CC3CC3)[C@H]2O6)c1 | 64.5 nM | 0.064 mg/kg | 0.32 nM | 9.7 | 1.95 nM |  | 1780 nM | Active |  |  | 
9 | CN(C(=O)/C=C/c1ccco1)[C@@H]1CC[C@@]2(O)[C@H]3Cc4ccc(O)c5c4[C@@]2(CCN3CC2CC2)[C@H]1O5 |  | 0.015 mg/kg | 0.55 nM | 9.4 | 0.2 nM |  |  | Active |  |  | 
10 | CCC/C=C/C(=O)N(C)[C@@H]1CC[C@@]2(O)[C@H]3Cc4ccc(O)c5c4[C@@]2(CCN3CC2CC2)[C@H]1O5 |  | 0.21 mg/kg | 0.647 nM | 8.8 | 0.072 nM |  | 1800 nM |  |  |  | 
11 | CN(C(=O)CCc1ccccc1)[C@@H]1CC[C@@]2(O)[C@H]3Cc4ccc(O)c5c4[C@@]2(CCN3CC2CC2)[C@H]1O5 | 188 nM | 0.29 mg/kg | 0.019 nM | 7.3 | 0.008 nM |  |  |  |  |  | 
12 | CC(=O)Nc1ccc2c3c1O[C@H]1[C@H](N(C)C(=O)/C=C/c4ccoc4)CC[C@@]4(O)[C@@H](C2)N(CC2CC2)CC[C@]314 |  |  |  |  |  | > 10 mg/kg |  |  |  |  | 
13 | CN1CC[C@]23c4c5ccc(O)c4O[C@H]2[C@H](N(C)C(=O)/C=C/c2ccoc2)CC[C@@]3(O)[C@H]1C5 | 33 nM |  | 55 nM |  | 6.3 nM | 1.03 mg/kg | 8.1 nM |  |  |  | 
14 | CN(C(=O)/C=C/c1cccc(F)c1)[C@@H]1CC[C@@]2(O)[C@H]3Cc4ccc(O)c5c4[C@@]2(CCN3CC2CC2)[C@H]1O5 | 276 nM | 0.007 mg/kg | 1.6 nM | 3.7 | 2.37 nM |  |  | Active |  |  | 
15 | CCCCCCO[C@@H]1CC[C@@]2(O)[C@H]3Cc4ccc(O)c5c4[C@@]2(CCN3CC2CC2)[C@H]1O5 | 1.5 nM |  | 16 nM |  | 0.12 nM | 1.78 mg/kg | 4.5 nM |  |  |  | 
16 | CN(C(=O)/C=C/c1ccoc1)[C@@H]1CC[C@@]2(O)[C@H]3Cc4ccc(O)c5c4[C@@]2(CCN3CC2CC2)[C@H]1O5.Cl [NALFURAFINE HYDROCHLORIDE] |  | 0.032 mg/kg |  |  |  |  |  | Active | Active | inactive | Active
